Assay results taken from paper PMC4103641 (Bioscience and Microflora, 2011).
Marks after values point to notes of the source that are not given here. Each block holds one compound with its values, some of them ahead of it.

Legend:
[1] = Metabolism of isoflavones by homogenate of germfree mouse small intestine; type: in vitro ADME; conditions: for Aglycone detected after incubation against compound added / Glycoside detected after incubation against compound added: 3 days; for Hydrolysis by homogenate of germfree mouse small intestine (in words): without bacterial activity; for Metabolized by incubation with germfree mouse small intestine (in words): 3 days anaerobically, both pH 5.0 and 7.4
Procedure, shortened: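 Upper small intestine from 14-week-old male germfree BALB/cA mice, homogenised anaerobically in 9 volumes BHI broth at pH 7.4 or 5.0. Test compound added from 5 mmol/l DMSO stock. Flavone internal standard added, then 5 extractions with equal-volume butanol, redissolved in 50% ethanol. Reversed-phase ODS HPLC (30 °C, acetonitrile/water/acetic acid gradient) with 260 nm diode-array detection. Values are % detected versus added.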

human fecal suspension = test: Metabolism of isoflavones by human fecal suspensions; type: in vitro ADME; conditions: for 6HG detected after incubation / 6HGDG detected after incubation: substrate 6HGDG; for Daidzein detected after incubation: substrate Daidzein; for Genistein detected after incubation: substrate Genistein; for Glycitein detected after incubation: substrate Glycitein; for Tectorigenin detected after incubation: substrate Tectorigenin

Aglycone detected after incubation against compound added ([1]; pH 5.0): 0.0%
Glycoside detected after incubation against compound added ([1]; pH 5.0): 99.4%
Aglycone detected after incubation against compound added ([1]; pH 7.4): 0.0%
Glycoside detected after incubation against compound added ([1]; pH 7.4): 106.2^a %
Hydrolysis by homogenate of germfree mouse small intestine (in words) [1]: not hydrolyzed
Metabolism by human fecal bacteria (in words) (human fecal suspension; incubation for 3 days): completely metabolized
Metabolism by human fecal bacteria (in words) (human fecal suspension; incubation for 3 days, listed as 6-hydroxygenistein 6,7-di-O-glucoside): highly metabolized
6HGDG metabolized to its aglycone, 6HG (human fecal suspension; six out of 10 samples): 9 to 56%
6HG detected after incubation (human fecal suspension; Mix, mixture of 10 samples): 0.0%
6HGDG detected after incubation (human fecal suspension; Mix, mixture of 10 samples): 0.0%
6HG detected after incubation (human fecal suspension; fecal sample no. 1): 55.8%
6HGDG detected after incubation (human fecal suspension; fecal sample no. 1): 0.0^a %
6HG detected after incubation (human fecal suspension; fecal sample no. 2): 40.8%
6HGDG detected after incubation (human fecal suspension; fecal sample no. 2): 0.0%
6HG detected after incubation (human fecal suspension; fecal sample no. 3): 26.6%
6HGDG detected after incubation (human fecal suspension; fecal sample no. 3): 0.0%
6HG detected after incubation (human fecal suspension; fecal sample no. 4): 28.4%
6HGDG detected after incubation (human fecal suspension; fecal sample no. 4): 0.0%
6HG detected after incubation (human fecal suspension; fecal sample no. 5): 18.4%
6HGDG detected after incubation (human fecal suspension; fecal sample no. 5): 0.0%
6HG detected after incubation (human fecal suspension; fecal sample no. 6): 8.7%
6HGDG detected after incubation (human fecal suspension; fecal sample no. 6): 0.0%
6HG detected after incubation (human fecal suspension; fecal sample no. 7): 0.0%
6HGDG detected after incubation (human fecal suspension; fecal sample no. 7): 0.0%
6HG detected after incubation (human fecal suspension; fecal sample no. 8): 0.0%
6HGDG detected after incubation (human fecal suspension; fecal sample no. 8): 0.0%
6HG detected after incubation (human fecal suspension; fecal sample no. 9): 0.0%
6HGDG detected after incubation (human fecal suspension; fecal sample no. 9): 0.0%
6HG detected after incubation (human fecal suspension; fecal sample no. 10): 0.0%
6HGDG detected after incubation (human fecal suspension; fecal sample no. 10): 0.0%
SMILES: O=c1c(-c2ccc(O)cc2)coc2cc(O[C@@H]3O[C@H](CO)[C@@H](O)[C@H](O)[C@H]3O)c(O[C@@H]3O[C@H](CO)[C@@H](O)[C@H](O)[C@H]3O)c(O)c12 [6HGDG, 6-hydroxygenistein 6,7-di-O-glucoside]

Glycitin metabolized detected as glycitein [1]: about 65%
Metabolized by incubation with germfree mouse small intestine (in words) [1]: completely metabolized
Aglycone detected after incubation against compound added ([1]; pH 5.0): 65.5%
Glycoside detected after incubation against compound added ([1]; pH 5.0): 0.0%
Aglycone detected after incubation against compound added ([1]; pH 7.4): 62.1%
Glycoside detected after incubation against compound added ([1]; pH 7.4): 0.0%
Hydrolysis by homogenate of germfree mouse small intestine (in words) [1]: highly hydrolyzed
SMILES: COc1cc2c(=O)c(-c3ccc(O)cc3)coc2cc1O[C@@H]1O[C@H](CO)[C@@H](O)[C@H](O)[C@H]1O [Glycitin, glycitin]

Substrate metabolized ([1]; pH 5.0): More than 95%
Aglycone detected after incubation against compound added ([1]; pH 5.0): 97.1%
Glycoside detected after incubation against compound added ([1]; pH 5.0): 4.9%
Substrate metabolized ([1]; pH 7.4): 40%
Aglycone detected after incubation against compound added ([1]; pH 7.4): 43.7%
Glycoside detected after incubation against compound added ([1]; pH 7.4): 60.7%
Hydrolysis by homogenate of germfree mouse small intestine (in words) [1]: highly hydrolyzed
SMILES: COc1c(O[C@@H]2O[C@H](CO[C@@H]3OC[C@@H](O)[C@H](O)[C@H]3O)[C@@H](O)[C@H](O)[C@H]2O)cc2occ(-c3ccc(O)cc3)c(=O)c2c1O [TGXG, Tectorigenin 7-O-xylosylglucoside]

Metabolized by incubation with germfree mouse small intestine (in words) [1]: completely metabolized
Glycoside detected after incubation against compound added ([1]; pH 5.0): 0.0%
Glycoside detected after incubation against compound added ([1]; pH 7.4): 0.0%
Hydrolysis by homogenate of germfree mouse small intestine (in words) [1]: highly hydrolyzed
SMILES: COc1c(O[C@@H]2O[C@H](CO)[C@@H](O)[C@H](O)[C@H]2O)cc2occ(-c3ccc(O)cc3)c(=O)c2c1O [Tectoridin, tectoridin]

Continued, compound first:

SMILES: O=c1c(-c2ccc(O)cc2)coc2cc(O)ccc12 [Daidzein, daidzein]
Detected intact after incubation ([1]; aglycone-form substrate): More than 95%
Daidzein detected after incubation (human fecal suspension; Mix, mixture of 10 samples): 30.1%
Daidzein detected after incubation (human fecal suspension; fecal sample no. 1): 84.5%
Daidzein detected after incubation (human fecal suspension; fecal sample no. 2): 90.8%
Daidzein detected after incubation (human fecal suspension; fecal sample no. 3): 60.3%
Daidzein detected after incubation (human fecal suspension; fecal sample no. 4): 96.4%
Daidzein detected after incubation (human fecal suspension; fecal sample no. 5): 8.0%
Daidzein detected after incubation (human fecal suspension; fecal sample no. 6): 0.0%
Daidzein detected after incubation (human fecal suspension; fecal sample no. 7): 62.6%
Daidzein detected after incubation (human fecal suspension; fecal sample no. 8): 13.9%
Daidzein detected after incubation (human fecal suspension; fecal sample no. 9): 81.4%
Daidzein detected after incubation (human fecal suspension; fecal sample no. 10): 8.4%

SMILES: O=c1c(-c2ccc(O)cc2)coc2cc(O)cc(O)c12 [Genistein]
Detected intact after incubation ([1]; aglycone-form substrate): More than 95%
Detected as intact substrate (human fecal suspension; 1 sample): 70%
Substrate metabolized (human fecal suspension; 1 sample, incubation for 3 days): 94%
Found intact (human fecal suspension; 2 samples): more than 90%
Metabolites detected, including 6HG and equol (in words) (human fecal suspension; any incubates): No metabolites
Substrate metabolized (in words) (human fecal suspension; mixed human feces): completely
Genistein detected after incubation (human fecal suspension; Mix, mixture of 10 samples): 0.0%
Genistein detected after incubation (human fecal suspension; fecal sample no. 1): 70.9%
Genistein detected after incubation (human fecal suspension; fecal sample no. 2): 91.2%
Genistein detected after incubation (human fecal suspension; fecal sample no. 3): 99.0%
Genistein detected after incubation (human fecal suspension; fecal sample no. 4): 5.9%
Genistein detected after incubation (human fecal suspension; fecal sample no. 5): 0.0%
Genistein detected after incubation (human fecal suspension; fecal sample no. 6): 0.0%
Genistein detected after incubation (human fecal suspension; fecal sample no. 7): 0.0%
Genistein detected after incubation (human fecal suspension; fecal sample no. 8): 0.0%
Genistein detected after incubation (human fecal suspension; fecal sample no. 9): 0.0%
Genistein detected after incubation (human fecal suspension; fecal sample no. 10): 0.0%

SMILES: O=c1c(-c2ccc(O)cc2)coc2cc(O[C@@H]3O[C@H](CO)[C@@H](O)[C@H](O)[C@H]3O)cc(O)c12 [Genistin]
Metabolized by incubation with germfree mouse small intestine (in words) [1]: completely metabolized
Glycoside detected after incubation against compound added ([1]; pH 5.0): 0.0%
Glycoside detected after incubation against compound added ([1]; pH 7.4): 0.0%
Hydrolysis by homogenate of germfree mouse small intestine (in words) [1]: highly hydrolyzed

SMILES: COc1cc2c(=O)c(-c3ccc(O)cc3)coc2cc1O [Glycitein, glycitein]
Substrate added that was resolved (in words) ([1]; aglycone-form substrate): about a half
Substrate metabolized (human fecal suspension; all fecal samples including the mixed sample): At least 75%
Glycitein detected after incubation (human fecal suspension; Mix, mixture of 10 samples): 8.0%
Glycitein detected after incubation (human fecal suspension; fecal sample no. 1): 24.6^a %
Glycitein detected after incubation (human fecal suspension; fecal sample no. 2): 17.5%
Glycitein detected after incubation (human fecal suspension; fecal sample no. 3): 2.7%
Glycitein detected after incubation (human fecal suspension; fecal sample no. 4): 10.7%
Glycitein detected after incubation (human fecal suspension; fecal sample no. 5): 7.1%
Glycitein detected after incubation (human fecal suspension; fecal sample no. 6): 0.0%
Glycitein detected after incubation (human fecal suspension; fecal sample no. 7): 12.2%
Glycitein detected after incubation (human fecal suspension; fecal sample no. 8): 3.2%
Glycitein detected after incubation (human fecal suspension; fecal sample no. 9): 0.0%
Glycitein detected after incubation (human fecal suspension; fecal sample no. 10): 5.6%

SMILES: COc1c(O)cc2occ(-c3ccc(O)cc3)c(=O)c2c1O [Tectorigenin, tectorigenin]
Detected intact after incubation ([1]; aglycone-form substrate): More than 95%
Substrate metabolized (in words) (human fecal suspension; 1 fecal sample): about half
Substrate metabolized (in words) (human fecal suspension; 8 of 10 fecal samples): metabolized completely
Metabolite detected (in words) (human fecal suspension; mixed human feces): no metabolite was detected
Substrate metabolized (in words) (human fecal suspension; mixed human feces): completely
Tectorigenin detected after incubation (human fecal suspension; Mix, mixture of 10 samples): 0.0%
Tectorigenin detected after incubation (human fecal suspension; fecal sample no. 1): 53.5%
Tectorigenin detected after incubation (human fecal suspension; fecal sample no. 2): 2.6%
Tectorigenin detected after incubation (human fecal suspension; fecal sample no. 3): 0.0%
Tectorigenin detected after incubation (human fecal suspension; fecal sample no. 4): 0.0%
Tectorigenin detected after incubation (human fecal suspension; fecal sample no. 5): 0.0%
Tectorigenin detected after incubation (human fecal suspension; fecal sample no. 6): 0.0%
Tectorigenin detected after incubation (human fecal suspension; fecal sample no. 7): 0.0%
Tectorigenin detected after incubation (human fecal suspension; fecal sample no. 8): 0.0%
Tectorigenin detected after incubation (human fecal suspension; fecal sample no. 9): 0.0%
Tectorigenin detected after incubation (human fecal suspension; fecal sample no. 10): 0.0%
